Measured values taken from ChEMBL document CHEMBL1157510, “Bioactive cembrane diterpenoids of Anisomeles indica” (J Nat Prod, 2008).
The source made the active and inactive calls. The rule behind the calls is not given here.

Columns and labels:
Platelet [1] = assay: Inhibition of thrombin-induced human platelet aggregation by light transmission aggregometer; type: functional, cell-based
Procedure, shortened: (§1)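 Human platelet suspension was preincubated with DMSO or compound at 37 °C for 3 min, stirring at 1200 rpm, before the activator was added. Aggregation was followed turbidimetrically in a light-transmission aggregometer.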

A549 = assay: Cytotoxicity against human A549 cells after 3 days by MTT assay; type: functional, cell-based; settings: for IC50: A549, 72 h
Procedure, shortened: (§2)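 Freshly trypsinized cells were seeded at 5000-10 000 per well, and compounds were added from DMSO stocks. After 3 days of culture, attached cells were given MTT (0.5 mg/mL, 1 h) and then solubilized in DMSO. Absorbance was read at 550 nm. IC50 is the concentration that cut cell growth by 50%. Values are the mean of two to three separate experiments, each in triplicate.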

HepG2 = assay: Cytotoxicity against human HepG2 cells after 3 days by MTT assay; type: functional, cell-based; settings: for IC50: HepG2, 72 h; procedure, shortened: as §2
Platelet [2] = assay: Inhibition of collagen-induced human platelet aggregation by light transmission aggregometer; type: functional, cell-based; procedure, shortened: as §1
Hep 3B2 = assay: (§3) Cytotoxicity against human Hep3B cells after 3 days by MTT assay; type: functional, cell-based; procedure, shortened: as §2
MCF7 = assay: Cytotoxicity against human MCF7 cells after 3 days by MTT assay; type: functional, cell-based; settings: for IC50: MCF7, 72 h; procedure, shortened: as §2
MDA-MB-231 = assay: Cytotoxicity against human MDA-MB-231 cells after 3 days by MTT assay; type: functional, cell-based; settings: for IC50: MDA-MB-231, 72 h; procedure, shortened: as §2
[3] = as §3; type: functional, cell-based, Hep 3B2; settings: 72 h; procedure, shortened: as §2

| Compound | IC50 (Platelet [1]) [µM] | IC50 (Platelet [2]) [µM] | Activity (Platelet [1]) | Activity (A549) | Activity (HepG2) | Activity (Platelet [2]) | Activity (Hep 3B2) | Activity (MCF7) | Activity (MDA-MB-231) | IC50 (A549) [µM] | IC50 (HepG2) [µM] | IC50 [3] [µM] | IC50 (MCF7) [µM] | IC50 (MDA-MB-231) [µM] |
| --- | --- | --- | --- | --- | --- | --- | --- | --- | --- | --- | --- | --- | --- | --- |
| C=C1C(=O)O[C@H]2/C=C(\C)C[C@@H]3C=C(CC[C@@H](OO)C(=C)CC[C@H]12)C(=O)O3 | – | – | inactive | inactive | inactive | inactive | inactive | inactive | inactive | – | – | – | – | – |
| C=C1CC[C@H]2C(=C)C(=O)O[C@@H]2/C=C(\C)C[C@H]2C=C(CCC1=O)C(=O)O2 | – | – | inactive | – | – | inactive | – | – | – | > 10 | 10 | > 10 | > 10 | 9.8 |
| COc1cccc2c1C(=O)c1c(O)c3c(c(O)c1C2=O)C[C@@](O)(C(=O)CO)C[C@@H]3O[C@H]1C[C@H](N)[C@H](O)[C@H](C)O1 [DOXORUBICIN] | – | – | – | – | – | – | – | – | – | 0.4 | 0.82 | 0.48 | – | 0.07 |
| C=C1C(=O)O[C@H]2/C=C(\C)C[C@@H]3C=C(C/C=C/[C@@](C)(OO)CC[C@H]12)C(=O)O3 | 11.9 | > 100 | – | inactive | inactive | – | inactive | inactive | inactive | – | – | – | – | – |
| C=C1CC[C@@H]2C(=C)C(=O)O[C@H]2/C=C(\C)C[C@@H]2C=C(CC[C@H]1O)C(=O)O2 | > 100 | 41.9 | – | inactive | inactive | – | inactive | inactive | inactive | – | – | – | – | – |

More lines, main results first:

| IC50 (Platelet [1]) [µM] | IC50 (Platelet [2]) [µM] | Compound | Activity (Platelet [1]) | Activity (A549) | Activity (HepG2) | Activity (Platelet [2]) | Activity (Hep 3B2) | Activity (MCF7) | Activity (MDA-MB-231) | IC50 (A549) [µM] | IC50 (HepG2) [µM] | IC50 [3] [µM] | IC50 (MCF7) [µM] | IC50 (MDA-MB-231) [µM] |
| --- | --- | --- | --- | --- | --- | --- | --- | --- | --- | --- | --- | --- | --- | --- |
| > 100 | 153 | CC(=O)Oc1ccccc1C(=O)O [ASPIRIN] | – | – | – | – | – | – | – | – | – | – | – | – |
| 4.8 | > 100 | C=C1C(=O)O[C@H]2/C=C(\C)C[C@@H]3C=C(CC[C@H]4O[C@@]4(C)CC[C@H]12)C(=O)O3 | – | – | – | – | – | – | – | 8.8 | 10 | 9.3 | > 10 | > 10 |
| > 100 | 19.7 | C=C1C(=O)O[C@H]2/C=C(\C)C[C@@H]3C=C(CC/C=C(\C)CC[C@H]12)C(=O)O3 | – | – | – | – | – | – | – | 9.6 | 10 | 7.4 | 9.5 | 9.5 |
| 20 | > 100 | C=C1C(=O)O[C@H]2/C=C(\C)C[C@@H]3C=C(C/C=C/[C@@](C)(O)CC[C@H]12)C(=O)O3 | – | – | – | – | – | – | – | 9.9 | 10 | > 10 | > 10 | > 10 |
